Measurements from ChEMBL document CHEMBL3808360, “Discovery of Potent Non-Nucleoside Inhibitors of Dengue Viral RNA-Dependent RNA Polymerase from a Fragment Hit Using Structure-Based Drug Design” (J Med Chem, 2016).

System: not listed separately
Experiment: Inhibition of RdRp activity of Dengue virus 4 full length NS5 preincubated for 15 mins followed by RNA and NTP addition measured after 120 mins
Set-up: species or system dengue virus type 4
Settings: not given
In short: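 Reaction with 100 nM DENV4 full-length NS5 and 100 nM in vitro transcribed DENV4 mini-genome RNA template (575 nt, linked 5'-3' UTRs). NTPs: 20 µM each ATP, GTP and UTP plus 5 µM ATTO-CTP. Compound (two-fold series from 20 or 100 µM) preincubated with enzyme 15 min at room temperature. RNA/NTP mix added; run 120 min. Stopped with alkaline phosphatase stop buffer, 60 min. Fluorescence read at ex 422/em 566 nm. Duplicate wells; IC₅₀ from variable-slope sigmoidal fit.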

| SMILES | IC50 |
| --- | --- |
| O=C(O)Cc1cc(CC(=O)O)cc(-c2ccc(Cl)cc2)c1 | 62 µM |
| O=C(O)Cc1cc(CC(=O)O)cc(-c2cccs2)c1 | 15 µM |
| COc1cc(OC)c(-c2ccc(C#CCO)s2)cc1C(=O)NS(=O)(=O)c1ccccc1 | 0.25 µM |
| COc1ccc(CC(=O)O)cc1-c1ccc(C#CCO)s1 | 7.5 µM |
| COc1cc(C)c(C(=O)NS(=O)(=O)c2ccccc2)cc1-c1ccc(C#CCO)s1 | 0.17 µM |
| O=C(O)Cc1cc(CC(=O)O)cc(-c2cccc(Cl)c2)c1 | 141 µM |
| O=C(O)Cc1cc(CC(=O)O)cc(-c2ccc(Br)s2)c1 | 39 µM |
| COc1cc(C)c(-c2noc(=O)[nH]2)cc1-c1ccc(C#CCO)s1 | 3.2 µM |

System: not listed separately
Experiment: Binding affinity to Dengue virus 4 NS5 RdRp (274 to 900 residues) by ITC method
Set-up: species or system dengue virus type 4
Settings: not given
In short: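 DENV-4 RdRp (residues 274-900) at 30-50 µM in the cell, in 20 mM HEPES pH 7.0, 300 mM NaCl, 2 mM TCEP, DMSO matched to ligand. Ligand diluted from a 50 mM DMSO stock into the same buffer, typically 2.5 mM in the syringe. Run at 25°C: one 0.4 µl injection, then 15 × 2.6 µl. Heat of dilution into buffer subtracted.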

| SMILES | Kd |
| --- | --- |
| O=C(O)Cc1cc(CC(=O)O)cc(-c2cccs2)c1 | 28 µM |
| O=C(O)Cc1cc(CC(=O)O)cc(-c2ccc(Cl)s2)c1 | 33 µM |
| COc1ccc(CC(=O)O)cc1-c1ccc(C#CCO)s1 | 14 µM |
| O=C(O)Cc1cc(CC(=O)O)cc(-c2ccc(Br)s2)c1 | 46 µM |

System: not listed separately
Experiment: Inhibition of RdRp activity of Dengue virus 1 NS5 preincubated for 15 mins followed by RNA and NTP addition measured after 120 mins
Set-up: species or system dengue virus type 1
Settings: not given

| SMILES | IC50 |
| --- | --- |
| COc1cccc(S(=O)(=O)NC(=O)c2cc(-c3ccc(C#CCO)s3)c(OC)cc2OC)c1 | 0.068 µM |
| O=C(O)Cc1cc(CC(=O)O)cc(-c2ccc(C#CCO)s2)c1 | 0.3 µM |

System: not listed separately
Experiment: Inhibition of RdRp activity of Dengue virus 2 NS5 preincubated for 15 mins followed by RNA and NTP addition measured after 120 mins
Set-up: species or system dengue virus type 2
Settings: not given

| SMILES | IC50 |
| --- | --- |
| COc1cccc(S(=O)(=O)NC(=O)c2cc(-c3ccc(C#CCO)s3)c(OC)cc2OC)c1 | 0.11 µM |
| O=C(O)Cc1cc(CC(=O)O)cc(-c2ccc(C#CCO)s2)c1 | 2.2 µM |

System: not listed separately
Experiment: Inhibition of RdRp activity of Dengue virus 3 NS5 preincubated for 15 mins followed by RNA and NTP addition measured after 120 mins
Set-up: species or system dengue virus type 3
Settings: not given

| SMILES | IC50 |
| --- | --- |
| COc1cccc(S(=O)(=O)NC(=O)c2cc(-c3ccc(C#CCO)s3)c(OC)cc2OC)c1 | 0.048 µM |
| O=C(O)Cc1cc(CC(=O)O)cc(-c2ccc(C#CCO)s2)c1 | 0.5 µM |

System: not listed separately
Experiment: Binding affinity to biotinylated Dengue virus 4 NS5 RdRp by surface plasmon resonance analysis
Set-up: species or system dengue virus type 4
Settings: not given
In short: (§1)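 Blank reference cell. Compound run as a 7-point 2-fold series, typically from 200 µM, with zero-concentration subtraction. Flow 30 µL/min, 45 s contact, 60-600 s dissociation, run from low to high concentration.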

| SMILES | Kd |
| --- | --- |
| COc1cccc(S(=O)(=O)NC(=O)c2cc(-c3ccc(C#CCO)s3)c(OC)cc2OC)c1 | 0.07 µM |
| COc1cc(OC)c(-c2ccc(C#CCO)s2)cc1C(=O)NS(=O)(=O)c1ccccc1 | 0.09 µM |
| COc1ccc(CC(=O)O)cc1-c1ccc(C#CCO)s1 | 2.2 µM |

System: not listed separately
Experiment: Apparent permeability across apical to basolateral side in human Caco2 cells at pH 7.4
Type: ADME, cell-based
Settings: Caco-2, pH 7.4
In short: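 Apical-to-basal Caco-2 permeability measured at pH 7.4.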

| SMILES | Papp A→B |
| --- | --- |
| COc1cccc(S(=O)(=O)NC(=O)c2cc(-c3ccc(C#CCO)s3)c(OC)cc2OC)c1 | 3.91 ×10⁻⁶ cm/s |
| COc1cc(OC)c(-c2ccc(C#CCO)s2)cc1C(=O)NS(=O)(=O)c1ccccc1 | 10.8 ×10⁻⁶ cm/s |
| COc1ccc(CC(=O)O)cc1-c1ccc(C#CCO)s1 | 2.73 ×10⁻⁶ cm/s |
| O=C(O)Cc1cc(CC(=O)O)cc(-c2ccc(C#CCO)s2)c1 | 0.51 ×10⁻⁶ cm/s |
| COc1cc(C)c(C(=O)NS(=O)(=O)c2ccccc2)cc1-c1ccc(C#CCO)s1 | 0.5 ×10⁻⁶ cm/s |

System: not listed separately
Experiment: Dissociation constant, pKa of the compound
Type: physicochemical
Settings: not given

| SMILES | pKa |
| --- | --- |
| COc1cccc(S(=O)(=O)NC(=O)c2cc(-c3ccc(C#CCO)s3)c(OC)cc2OC)c1 | 4.7 |
| COc1cc(OC)c(-c2ccc(C#CCO)s2)cc1C(=O)NS(=O)(=O)c1ccccc1 | 4.8 |
| COc1cc(C)c(C(=O)NS(=O)(=O)c2ccccc2)cc1-c1ccc(C#CCO)s1 | 3.8 |
| COc1cc(C)c(-c2noc(=O)[nH]2)cc1-c1ccc(C#CCO)s1 | 5.5 |

System: not listed separately
Experiment: Lipophilicity, log D of the compound at pH 7.4
Type: physicochemical
Settings: buffer

| SMILES | logD |
| --- | --- |
| COc1cccc(S(=O)(=O)NC(=O)c2cc(-c3ccc(C#CCO)s3)c(OC)cc2OC)c1 | 1.6 |
| COc1cc(OC)c(-c2ccc(C#CCO)s2)cc1C(=O)NS(=O)(=O)c1ccccc1 | 1.5 |
| COc1cc(C)c(C(=O)NS(=O)(=O)c2ccccc2)cc1-c1ccc(C#CCO)s1 | 1.7 |
| COc1cc(C)c(-c2noc(=O)[nH]2)cc1-c1ccc(C#CCO)s1 | 1.9 |

System: dengue virus type 1
Experiment: Antiviral activity against Dengue virus 1 MY97-10245 infected in human A549 cells assessed as reduction in DENV envelope protein level after 48 hrs
Type: functional, organism-based
Settings: MY97-10245, A549, 48 h
In short: (§2)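 A549 cells (~7×10^3/well) seeded in Ham's F-12K with 2% FBS, 1 mM L-glutamine and 1% penicillin-streptomycin, held overnight at 37°C, 5% CO₂. Infected at 24 h post-seeding (DENV1 MOI 0.5, DENV2 MOI 0.3, DENV3 MOI 1, DENV4 MOI 0.5). Compound added at once as a 10-point, 3-fold series, 0.5% DMSO final. Fixed at 48 h with 4% paraformaldehyde. Stained with Dylight 488-4G2 anti-envelope antibody and DRAQ5 nuclear stain. Envelope protein quantified by high-content imaging; EC₅₀ calculated.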

| SMILES | EC50 |
| --- | --- |
| COc1cccc(S(=O)(=O)NC(=O)c2cc(-c3ccc(C#CCO)s3)c(OC)cc2OC)c1 | 1.8 µM |
| COc1cc(OC)c(-c2ccc(C#CCO)s2)cc1C(=O)NS(=O)(=O)c1ccccc1 | 15 µM |
| COc1cc(C)c(C(=O)NS(=O)(=O)c2ccccc2)cc1-c1ccc(C#CCO)s1 | 31 µM |

System: dengue virus type 2
Experiment: Antiviral activity against Dengue virus 2 MY97-10340 infected in human A549 cells assessed as reduction in DENV envelope protein level after 48 hrs
Type: functional, organism-based
Settings: MY97-10340, A549, 48 h
In short: as §2

| SMILES | EC50 |
| --- | --- |
| COc1cccc(S(=O)(=O)NC(=O)c2cc(-c3ccc(C#CCO)s3)c(OC)cc2OC)c1 | 2.3 µM |
| COc1cc(OC)c(-c2ccc(C#CCO)s2)cc1C(=O)NS(=O)(=O)c1ccccc1 | 37 µM |
| COc1cc(C)c(C(=O)NS(=O)(=O)c2ccccc2)cc1-c1ccc(C#CCO)s1 | 34 µM |

System: dengue virus type 3
Experiment: Antiviral activity against Dengue virus 3 MY05-34640 infected in human A549 cells assessed as reduction in DENV envelope protein level after 48 hrs
Type: functional, organism-based
Settings: MY05-34640, A549, 48 h
In short: as §2

| SMILES | EC50 |
| --- | --- |
| COc1cccc(S(=O)(=O)NC(=O)c2cc(-c3ccc(C#CCO)s3)c(OC)cc2OC)c1 | 1.8 µM |
| COc1cc(OC)c(-c2ccc(C#CCO)s2)cc1C(=O)NS(=O)(=O)c1ccccc1 | 7.3 µM |
| COc1cc(C)c(C(=O)NS(=O)(=O)c2ccccc2)cc1-c1ccc(C#CCO)s1 | 18 µM |

System: dengue virus type 4
Experiment: Antiviral activity against Dengue virus 4 MY01-22713 infected in human A549 cells assessed as reduction in DENV envelope protein level after 48 hrs
Type: functional, organism-based
Settings: MY01-22713, A549, 48 h
In short: as §2

| SMILES | EC50 |
| --- | --- |
| COc1cccc(S(=O)(=O)NC(=O)c2cc(-c3ccc(C#CCO)s3)c(OC)cc2OC)c1 | 1.8 µM |
| COc1cc(OC)c(-c2ccc(C#CCO)s2)cc1C(=O)NS(=O)(=O)c1ccccc1 | 14 µM |
| COc1cc(C)c(C(=O)NS(=O)(=O)c2ccccc2)cc1-c1ccc(C#CCO)s1 | 41 µM |

System: not listed separately
Experiment: Cytotoxicity against human HepG2 cells
Type: cell-based
Settings: not given

| SMILES | CC50 |
| --- | --- |
| COc1cccc(S(=O)(=O)NC(=O)c2cc(-c3ccc(C#CCO)s3)c(OC)cc2OC)c1 | > 50 µM |

System: not listed separately
Experiment: Inhibition of RdRp activity of Dengue virus 4 of NS5 preincubated with enzyme followed by RNA and NTP addition
Set-up: species or system dengue virus type 4
Settings: not given

| SMILES | IC50 |
| --- | --- |
| COc1ccc(CC(=O)O)cc1-c1ccccc1 | 734 µM |

System: not listed separately
Experiment: Binding affinity to N-terminal AviTag Dengue virus 3 NS5 RdRp (263 to 900 residues) expressed in Escherichia coli BL21 cells by surface plasmon resonance analysis
Set-up: species or system dengue virus type 3
Settings: not given
In short: as §1

| SMILES | Kd |
| --- | --- |
| COc1ccc(CC(=O)O)cc1-c1ccccc1 | 613 µM |

System: not listed separately
Experiment: Inhibition of RdRp activity of Dengue virus 3 NS5
Set-up: species or system dengue virus type 3
Settings: not given

| SMILES | IC50 |
| --- | --- |
| O=C(O)Cc1ccc(O)c(-c2ccccc2)c1 | 769 µM |

System: not listed separately
Experiment: Binding affinity to Dengue virus 3 NS5 RdRp by surface plasmon resonance analysis
Set-up: species or system dengue virus type 3
Settings: not given
In short: as §1

| SMILES | Kd |
| --- | --- |
| O=C(O)Cc1ccc(O)c(-c2ccccc2)c1 | 200 µM |
